Compound activity from PubChem BioAssay.
STK33 kinase inh: inhibitors of purified STK33 kinase, primary screen, biochemical, ADP-Glo luminescence, homogeneous, cell-free; MBP phosphorylation; AID 2661, 2010; Serine/threonine-protein kinase 33 (Homo sapiens), Q9BYT3; inhibition, % at 10 µM; actives 0.073% (n = 320,000);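 active means inhibition at or above 25%, using the most active replicate where run in duplicate; inactive means inhibition below 25%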
GSK3beta inhib: human GSK3beta kinase inhibitors, primary screen, biochemical, cell-free homogeneous, HTS. Glycogen synthase kinase-3 beta (Homo sapiens), P49841. GST-GSK3beta kinase, ADP-Glo luminescence, 60 min; hits give low values. activity score (negative = inhibition), % at 10 µM. actives 0.038% (n = 300,000). AID 2097, 2009;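 active means more than half of replicate wells score below -50%, meaning over 50% inhibition versus plate controls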;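 further: 0% = median DMSO wells and -100% = median GW8510 positive control wells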
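Assay system: GST-tagged human GSK3beta kinase, cell-free; Input: 1.6 ng GSK3beta; Medium: Tris/MgCl2 kinase buffer; Timing: 60 min enzyme reaction, room temperature; Signal: ADP-Glo luminescence quantifying ADP generated by kinase; Evaluation: score relative to plate controls; Benchmarks: DMSO neutral wells and GW8510 at 20 µM as positive.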
GSK3A inh: blockers of GSK3A enzyme activity – biochemical, luminescence, cell-free homogeneous, HTS, primary screen. GSK-3 alpha kinase, ADP-Glo luminescence, 60 min. AID 2650, 2010. Glycogen synthase kinase-3 alpha (Homo sapiens), P49840. actives 0.1% (n = 320,000). inhibition, % at 10 µM;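 active means more than half of replicates show inhibition above 20%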;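 further: GST-tagged GSK-3 alpha with peptide substrate and 25 µM ATP; 0% = DMSO neutral wells and 100% = GW8510 positive control wells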
CDK5 p35 inh: inhibitors of human CDK5/p35 kinase, primary screen, biochemical, single concentration; actives 0.01% (n = 330,000); AID 488839, 2010; inhibition, % at 10 µM; Recombinant CDK5/p35, ADP-Glo luminescence, 60 min; Cyclin-dependent kinase 5 (Homo sapiens) + Cyclin-dependent kinase 5 activator 1 (Homo …;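 active means highest replicate inhibition of at least 50% and at least 75% of replicates reaching 50%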;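 further: plate controls were DMSO neutral control for no effect and GW8510 at 10 µM for full effect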
Target sequence (Q00535 whole entry, looked up): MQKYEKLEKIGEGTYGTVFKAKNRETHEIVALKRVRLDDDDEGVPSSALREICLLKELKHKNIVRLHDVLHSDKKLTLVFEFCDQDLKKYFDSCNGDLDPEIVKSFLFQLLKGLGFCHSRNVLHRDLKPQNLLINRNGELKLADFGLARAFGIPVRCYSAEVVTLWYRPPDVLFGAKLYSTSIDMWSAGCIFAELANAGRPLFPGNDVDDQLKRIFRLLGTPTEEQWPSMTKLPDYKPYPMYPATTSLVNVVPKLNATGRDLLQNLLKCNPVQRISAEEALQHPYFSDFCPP
Target sequence (Q15078 whole entry, looked up): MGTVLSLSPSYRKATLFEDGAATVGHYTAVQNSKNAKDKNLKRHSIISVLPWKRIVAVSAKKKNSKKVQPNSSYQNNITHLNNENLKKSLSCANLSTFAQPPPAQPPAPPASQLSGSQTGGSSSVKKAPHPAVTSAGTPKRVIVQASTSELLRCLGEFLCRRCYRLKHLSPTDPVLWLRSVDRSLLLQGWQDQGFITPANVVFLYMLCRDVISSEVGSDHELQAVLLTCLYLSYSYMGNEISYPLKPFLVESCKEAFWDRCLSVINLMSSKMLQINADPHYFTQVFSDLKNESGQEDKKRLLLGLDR
Dyrk1A ADPGlo: rat Dyrk1A kinase inhibitors, primary screen, biochemical, single point, plate reader; AID 504441, 2011; ADP-Glo luminescence, NFATc1 peptide; Dual specificity tyrosine-phosphorylation-regulated kinase 1A (Rattus norvegicus), Q63470; inhibition, % at 12.5 µM; actives 0.43% (n = 310,000); in the data active means inhibition above about 50%;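 further: plate controls were vehicle with enzyme for no effect and no enzyme for full effect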
Dyrk1A artifact: ADP-Glo luciferase interference without Dyrk1A, dose response, artefact control for Dyrk1A inhibitor project, biochemical, luminescence, cherry-pick, set 02. shares compounds with Dyrk1A ADPGlo. AID 588348, 2011. AC50, µM (top dose mostly 12 µM), for inactives: at the highest dose activity change, negative = inhibition. 1,300 tested, under 10 active. ADP-Glo luciferase artifact assay, no Dyrk1A;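 active means fitted half-maximal dose AC50 no more than ten times the top valid tested dose, with luminescence dropping as dose rises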
* hit, by the source's call; . = not tested or not shown. This excerpt belongs to a sample that is enriched for hits.

SMILES	STK33 kinase inh	GSK3beta inhib	GSK3A inh	CDK5 p35 inh	Dyrk1A ADPGlo	Dyrk1A artifact
Cc1ccc(C(=O)NC(=S)N(C)C2CCCCC2)cc1Br	-1	-1	3	-1	.	.
Cc1ccc(C(=O)c2coc3ccc(OCC(=O)O)cc23)cc1	3	-72*	89*	0	70*	10%
O=c1c(O)c(-c2cc(O)c(O)c(O)c2)oc2cc(O)cc(O)c12	37*	.	62*	15	90*	8%
CCCC[n+]1ccc(-c2nc3ccc([N+](=O)[O-])cc3[nH]2)cc1	1	0	23	-1	83*	12%
CCC1(CC)NC(=O)N(CC(=O)Nc2sc3c(c2C(N)=O)CCC3)C1=O	1	-9	28	4	66*	2%
CC(=O)Oc1ccc2c3c(c(=O)oc2c1)CCCC3	1	0	3	2	-1	.
COc1ccc2cc3cc(C(=O)NCCN4CCN(Cc5ccccc5)CC4)oc3nc2c1	0	5	2	-1	52*	9%
CC(C)(C)Nc1nc(SCC(=O)Nc2ccccc2)nc(N2CCOCC2)n1	-1	-1	-2	1	3	.
NS(=O)(=O)c1ccc(Nc2nc(-c3ccc(O)cc3O)cs2)cc1	17	-28	61*	16	68*	7%
CC[C@@](C)(NS(=O)(=O)OCC(Cl)(Cl)Cl)c1ccccc1	0	0	0	2	57*	6%
COC(=O)Nc1ccc(S(=O)(=O)NCCO)cc1	0	-1	0	-2	6	.
O=[N+]([O-])c1ccc2c(c1)C(=NO)c1cc(F)ccc1-2	.	.	.	4	68*	12%
C=CCOc1nc(-c2ccncc2)nc2ccccc12	0	-1	-5	2	18	.
CCC(=O)Nc1ccc(Cl)c(NC(=S)NC(=O)c2cc3ccccc3o2)c1	-2	0	-2	0	-1	.
Cc1ccccc1C(=O)N1CCN(c2ccc(NC(=O)c3cccc(OC(C)C)c3)cc2)CC1	0	1	-3	0	60*	7%
O=C(O)CCc1nn2c3ccccc3n(CC(=O)c3cccs3)c2nc1=O	1	2	-11	2	-3	.
CCOC(=O)c1c(C)n(C)c2ccc(OCC(O)Cn3c(C)nc4ccccc43)cc12 (centres undefined)	0	-9	-2	-2	4	.
